Experimental data reported in ChEMBL document CHEMBL1129574, “Synthesis, structure-activity relationships, and pharmacokinetic properties of dihydroorotate dehydrogenase inhibitors: 2-cyano-3-cyclopropyl-3-hydroxy-N-[3'-methyl-4'-(trifluoromethyl)phenyl ] propenamide and related compounds” (J Med Chem, 1996).

Columns and labels:
[1] = biological target: Dihydroorotate dehydrogenase (quinone), mitochondrial (Rattus norvegicus, UniProt Q63707); assay: Inhibitory concentration tested against enzyme dihydroorotate dehydrogenase in rat
Mus musculus [2] = assay: In vivo ability to inhibit delayed type hypersensitivity in mouse at a concentration of 100 mg/kg; format: functional
Method in brief: (§1)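 Male CD-1 mice (25–30 g, n = 8-16) sensitized day 0 by s.c. 1 mg methylated BSA in saline/Freund's complete adjuvant; negative controls saline/FCA. Day 7 challenge: MBSA 0.1 mg into right hind footpad, saline in left. Oral dosing once daily days 4–6 plus twice on day 7 (1 h before, 6 h after challenge). Paw edema read 24 h post-challenge; Student's t-test.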

Rattus norvegicus [3] = assay: Compound was tested in vivo for its ability to inhibit DTH(delayed type hypersensitivity )in rat at a concentration of 50 mg/kg; format: functional
Method in brief: (§2)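 Male CFHB rats (160-180 g, n=7-12) sensitized day 0 by tail-base s.c. FCA (0.4 mg M. tuberculosis in liquid paraffin); controls got incomplete adjuvant. Day 7 challenge: soluble M. tuberculosis extract 0.4 mg into right hind footpad, saline in left. Oral dosing once daily days 4-6 and twice day 7 (1 h before, 6 h after). Edema read at 24 h; Student's t-test.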

[4] = t1/2 in mouse plasma after oral dose (30/mg/Kg); format: ADME, organism-based
Method in brief: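 Male CD-1 mice (25–32 g, n=5/time point) gavaged orally 30 mg/kg (10 mL/kg). Blood by exsanguination under ether at 0, 1, 3, 6, 24, 48, 72 h, pooled per time point, heparinized; plasma stored −20 °C. Drug quantified by reversed-phase HPLC (ODS, pH 7 phosphate/acetonitrile 65:35, UV 300 nm) with internal standard and spiked-plasma calibration.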

[5] = t1/2 in rat plasma after oral dose (10 mg/kg); format: ADME, organism-based
Method in brief: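 Male Wistar CFHB rats (190–220 g, n=3/time point) given 10 mg/kg orally by gavage (10 mL/kg). Cardiac-puncture blood under ether at 0, 1, 3, 6, 24, 48, 72 h, individual heparinized samples; plasma kept at −20 °C. Levels by HPLC (ODS column, 0.1 M pH 7 phosphate 65%/acetonitrile 35%, UV 300 nm), internal standard, peak-area calibration from spiked blank plasma.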

[6] = biological target: Dihydroorotate dehydrogenase (quinone), mitochondrial (Mus musculus, UniProt O35435); assay: Inhibitory concentration tested on enzyme dihydroorotate dehydrogenase in mouse
Mus musculus [7] = assay: In vivo for its ability to inhibit delayed type hypersensitivity in mouse following 30 mg/kg administration.; format: functional; method in brief: as §1
Rattus norvegicus [8] = assay: Compound was tested in vivo for its ability to inhibit DTH(delayed type hypersensitivity )in rat at a concentration of 3 mg/kg; format: functional; method in brief: as §2
Mus musculus [9] = assay: Compound was tested in vivo for its ability to inhibit DTH(delayed type hypersensitivity ) in mouse at a concentration of 30 mg/kg; format: functional; method in brief: as §1
Rattus norvegicus [10] = assay: Compound was tested in vivo for its ability to inhibit DTH(delayed type hypersensitivity ) in rat at a concentration of 50 mg/kg; format: functional; method in brief: as §2
Mus musculus [11] = assay: Compound was tested in vivo for its ability to inhibit DTH(delayed type hypersensitivity ) in mouse at a concentration of 100 mg/kg; format: functional; method in brief: as §1
Rattus norvegicus [12] = assay: Compound was tested in vivo for its ability to inhibit DTH(delayed type hypersensitivity ) in rat at a concentration of 10 mg/kg; format: functional; method in brief: as §2
Rattus norvegicus [13] = assay: Compound was tested in vivo for its ability to inhibit DTH(delayed type hypersensitivity ) in rat at a concentration of 1 mg/kg; format: functional; method in brief: as §2
Rattus norvegicus [14] = assay: Compound was tested in vivo for its ability to inhibit DTH(delayed type hypersensitivity ) in rat at a concentration of 3 mg/kg; format: functional; method in brief: as §2
Rattus norvegicus [15] = assay: Compound was tested in vivo for its ability to inhibit DTH(delayed type hypersensitivity )in rat at a concentration of 1 mg/kg; format: functional; method in brief: as §2
Rattus norvegicus [16] = assay: Compound was tested in vivo for its ability to inhibit DTH(delayed type hypersensitivity )in rat at a concentration of 50 mg/kg
Mus musculus [17] = assay: Compound was tested in vivo for its ability to inhibit DTH(delayed type hypersensitivity )in mouse at a concentration of 30 mg/kg.; format: functional; method in brief: as §1
Mus musculus [18] = assay: Compound was tested in vivo for its ability to inhibit DTH(delayed type hypersensitivity ) in mouse at a concentration of 10 mg/kg; format: functional; method in brief: as §1
Rattus norvegicus [19] = assay: In vivo for its ability to inhibit delayed type hypersensitivity in rat following 10 mg/kg administration.

Chain of Dihydroorotate dehydrogenase (quinone), mitochondrial (Mus musculus, UniProt O35435) (O35435 whole entry): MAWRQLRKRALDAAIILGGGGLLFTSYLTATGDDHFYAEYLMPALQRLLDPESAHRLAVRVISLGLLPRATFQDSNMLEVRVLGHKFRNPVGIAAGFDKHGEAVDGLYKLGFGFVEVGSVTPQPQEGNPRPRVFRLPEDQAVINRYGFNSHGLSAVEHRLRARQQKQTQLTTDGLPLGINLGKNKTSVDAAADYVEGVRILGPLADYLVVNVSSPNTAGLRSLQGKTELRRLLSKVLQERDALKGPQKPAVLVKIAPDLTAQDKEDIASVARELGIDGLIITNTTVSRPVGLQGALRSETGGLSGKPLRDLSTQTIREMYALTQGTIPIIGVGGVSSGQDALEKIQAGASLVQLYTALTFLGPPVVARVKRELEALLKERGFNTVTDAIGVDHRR
Chain of Dihydroorotate dehydrogenase (quinone), mitochondrial (Rattus norvegicus, UniProt Q63707) (Q63707 whole entry): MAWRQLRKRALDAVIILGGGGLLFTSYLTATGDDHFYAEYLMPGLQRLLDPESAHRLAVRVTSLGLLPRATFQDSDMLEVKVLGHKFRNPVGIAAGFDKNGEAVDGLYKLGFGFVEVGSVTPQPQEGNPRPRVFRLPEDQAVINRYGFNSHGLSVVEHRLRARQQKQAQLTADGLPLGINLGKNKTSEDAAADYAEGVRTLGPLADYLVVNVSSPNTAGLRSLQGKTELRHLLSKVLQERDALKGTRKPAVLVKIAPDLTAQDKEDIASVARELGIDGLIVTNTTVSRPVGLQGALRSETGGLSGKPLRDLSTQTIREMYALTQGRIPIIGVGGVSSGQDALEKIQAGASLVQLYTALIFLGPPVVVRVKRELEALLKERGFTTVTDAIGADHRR

| Structure (SMILES) | IC50 [1] | half-life [4] | half-life [5] | IC50 [6] | inhibition in vivo at 30 mg/kg (Mus musculus [9]) | inhibition in vivo at 50 mg/kg (Rattus norvegicus [10]) | other results |
| --- | --- | --- | --- | --- | --- | --- | --- |
| N#C/C(C(=O)Nc1ccc(CCc2ccccc2)cc1)=C(/O)C1CC1 | 138 nM |  |  |  |  |  | inhibition in vivo at 100 mg/kg (Mus musculus [2]): 5%; inhibition in vivo at 50 mg/kg (Rattus norvegicus [3]): 51% |
| Cc1cc(NC(=O)/C(C#N)=C(\O)C2CC2)ccc1C(F)(F)C(F)(F)F | 11 nM | 11 h | 10 h | 282 nM |  |  | inhibition in vivo at 30 mg/kg (Mus musculus [7]): 65%; inhibition in vivo at 3 mg/kg (Rattus norvegicus [8]): 70% |
| N#C/C(C(=O)Nc1cccc(C(F)(F)F)c1)=C(/O)C1CC1 | 479 nM |  |  | 525 nM | 41% | 49% |  |
| N#C/C(C(=O)Nc1ccc(C(F)(F)F)cn1)=C(/O)C1CC1 | 17 nM | 5 h | 7 h | 158 nM |  |  | inhibition in vivo at 100 mg/kg (Mus musculus [2]): 67%; inhibition in vivo at 3 mg/kg (Rattus norvegicus [8]): 40% |
| N#C/C(C(=O)Nc1cccc(Cl)c1)=C(/O)C1CC1 | 343 nM | 2 h | 3 h | 3000 nM |  | 25% | inhibition in vivo at 100 mg/kg (Mus musculus [11]): 55% |
| Cc1ccc(NC(=O)/C(C#N)=C(\O)C2CC2)cc1 | 234 nM |  |  | 288 nM |  | 28% | inhibition in vivo at 100 mg/kg (Mus musculus [11]): 47% |
| N#C/C(C(=O)Nc1ccccc1)=C(/O)C1CC1 | 2000 nM |  |  | 1580 nM | 25% | 43% |  |
| C=C(C)/C(O)=C(\C#N)C(=O)Nc1ccc(C(F)(F)F)cc1 | 251 nM | 13 h | 7 h | 195 nM |  | 78% | inhibition in vivo at 100 mg/kg (Mus musculus [11]): 54% |
| N#C/C(C(=O)Nc1ccc(C#N)cc1)=C(/O)C1CC1 | 53 nM | 6 h | 5 h | 42 nM | 73% |  | inhibition in vivo at 10 mg/kg (Rattus norvegicus [12]): 47% |
| N#C/C(C(=O)Nc1ccc(SC(F)(F)F)cc1)=C(/O)C1CC1 |  | 6 h | 2 h | 100 nM | 39% |  | inhibition in vivo at 1 mg/kg (Rattus norvegicus [13]): 58% |
| C/C=C/C(O)=C(\C#N)C(=O)Nc1ccc(C(F)(F)F)cc1 | 1410 nM |  |  | 4270 nM |  | 16% | inhibition in vivo at 100 mg/kg (Mus musculus [11]): 54% |
| Cc1cc(NC(=O)/C(C#N)=C(\O)C2CC2)ccc1OC(F)(F)F | 18 nM | 14 h | 4 h | 178 nM |  |  | inhibition in vivo at 30 mg/kg (Mus musculus [7]): 61%; inhibition in vivo at 3 mg/kg (Rattus norvegicus [8]): 46% |
| N#C/C(C(=O)Nc1ccc(Br)cc1)=C(/O)C1CC1 | 79 nM | 33 h | 20 h | 36 nM | 64% |  | inhibition in vivo at 10 mg/kg (Rattus norvegicus [12]): 58% |
| N#C/C(C(=O)Nc1ccc(Cl)cc1)=C(/O)C1CC1 |  | 21 h | 22 h | 36 nM |  |  | inhibition in vivo at 3 mg/kg (Rattus norvegicus [14]): 74% |
| CSc1ccc(NC(=O)/C(C#N)=C(\O)C2CC2)cc1 | 13 nM | < 2 h | < 1 h | 445 nM |  | 60% | inhibition in vivo at 100 mg/kg (Mus musculus [11]): 46% |
| N#C/C(C(=O)Nc1ccccc1Cl)=C(/O)C1CC1 | 13300 nM |  |  | 16600 nM |  | -12% | inhibition in vivo at 100 mg/kg (Mus musculus [11]): 43% |
| Cc1cc(NC(=O)/C(C#N)=C(\O)C2CC2)ccc1SC(F)(F)F | 11 nM | 10 h | 13 h | 178 nM |  |  | inhibition in vivo at 30 mg/kg (Mus musculus [7]): 55%; inhibition in vivo at 1 mg/kg (Rattus norvegicus [15]): 68% |
| N#C/C(C(=O)Nc1ccc([N+](=O)[O-])cc1)=C(/O)C1CC1 | 21 nM | 8 h | 4 h | 50 nM |  |  | inhibition in vivo at 30 mg/kg (Mus musculus [7]): 64%; inhibition in vivo at 50 mg/kg (Rattus norvegicus [16]): 90% |
| C=CC/C(O)=C(\C#N)C(=O)Nc1ccc(C(F)(F)F)cc1 | 107 nM | 23 h | 4 h | 63 nM | 75% | 79% |  |
| N#C/C(C(=O)Nc1ccc(OC(F)(F)F)cc1)=C(/O)C1CC1 | 5 nM | 42 h | 22 h | 173 nM |  |  | inhibition in vivo at 30 mg/kg (Mus musculus [17]): 85%; inhibition in vivo at 1 mg/kg (Rattus norvegicus [15]): 78% |
| C#C/C(O)=C(\C#N)C(=O)Nc1ccc(C(F)(F)F)cc1 | 500 nM |  |  | 2090 nM |  | 4% | inhibition in vivo at 100 mg/kg (Mus musculus [11]): 45% |
| N#C/C(C(=O)Nc1ccc(S(=O)(=O)C(F)(F)F)cc1)=C(/O)C1CC1 | 3 nM | 14 h | 14 h | 89 nM | 43% |  | inhibition in vivo at 3 mg/kg (Rattus norvegicus [14]): 66% |
| N#C/C(C(=O)Nc1ccc([S+]([O-])C(F)(F)F)cc1)=C(/O)C1CC1 (centres undefined) | 16 nM | 3 h | 3 h | 417 nM | 25% |  | inhibition in vivo at 3 mg/kg (Rattus norvegicus [14]): 75% |
| N#C/C(C(=O)Nc1ccc(C(F)(F)F)cc1)=C(/O)c1ccc(C(F)(F)F)cc1 | > 10000 nM |  |  | > 10000 nM |  |  | inhibition in vivo at 10 mg/kg (Mus musculus [18]): 17%; inhibition in vivo at 10 mg/kg (Rattus norvegicus [19]): 16% |
